{"source": "paper PMC2998688", "about": "(British Journal of Pharmacology, 2010)", "key": {"[1]": {"molecular_target": "rat IP3R1 (recombinant, expressed in DT40 cells) (Rattus norvegicus, UniProt P29994)", "sequence (P29994 1-2735 isoform P29994-2)": "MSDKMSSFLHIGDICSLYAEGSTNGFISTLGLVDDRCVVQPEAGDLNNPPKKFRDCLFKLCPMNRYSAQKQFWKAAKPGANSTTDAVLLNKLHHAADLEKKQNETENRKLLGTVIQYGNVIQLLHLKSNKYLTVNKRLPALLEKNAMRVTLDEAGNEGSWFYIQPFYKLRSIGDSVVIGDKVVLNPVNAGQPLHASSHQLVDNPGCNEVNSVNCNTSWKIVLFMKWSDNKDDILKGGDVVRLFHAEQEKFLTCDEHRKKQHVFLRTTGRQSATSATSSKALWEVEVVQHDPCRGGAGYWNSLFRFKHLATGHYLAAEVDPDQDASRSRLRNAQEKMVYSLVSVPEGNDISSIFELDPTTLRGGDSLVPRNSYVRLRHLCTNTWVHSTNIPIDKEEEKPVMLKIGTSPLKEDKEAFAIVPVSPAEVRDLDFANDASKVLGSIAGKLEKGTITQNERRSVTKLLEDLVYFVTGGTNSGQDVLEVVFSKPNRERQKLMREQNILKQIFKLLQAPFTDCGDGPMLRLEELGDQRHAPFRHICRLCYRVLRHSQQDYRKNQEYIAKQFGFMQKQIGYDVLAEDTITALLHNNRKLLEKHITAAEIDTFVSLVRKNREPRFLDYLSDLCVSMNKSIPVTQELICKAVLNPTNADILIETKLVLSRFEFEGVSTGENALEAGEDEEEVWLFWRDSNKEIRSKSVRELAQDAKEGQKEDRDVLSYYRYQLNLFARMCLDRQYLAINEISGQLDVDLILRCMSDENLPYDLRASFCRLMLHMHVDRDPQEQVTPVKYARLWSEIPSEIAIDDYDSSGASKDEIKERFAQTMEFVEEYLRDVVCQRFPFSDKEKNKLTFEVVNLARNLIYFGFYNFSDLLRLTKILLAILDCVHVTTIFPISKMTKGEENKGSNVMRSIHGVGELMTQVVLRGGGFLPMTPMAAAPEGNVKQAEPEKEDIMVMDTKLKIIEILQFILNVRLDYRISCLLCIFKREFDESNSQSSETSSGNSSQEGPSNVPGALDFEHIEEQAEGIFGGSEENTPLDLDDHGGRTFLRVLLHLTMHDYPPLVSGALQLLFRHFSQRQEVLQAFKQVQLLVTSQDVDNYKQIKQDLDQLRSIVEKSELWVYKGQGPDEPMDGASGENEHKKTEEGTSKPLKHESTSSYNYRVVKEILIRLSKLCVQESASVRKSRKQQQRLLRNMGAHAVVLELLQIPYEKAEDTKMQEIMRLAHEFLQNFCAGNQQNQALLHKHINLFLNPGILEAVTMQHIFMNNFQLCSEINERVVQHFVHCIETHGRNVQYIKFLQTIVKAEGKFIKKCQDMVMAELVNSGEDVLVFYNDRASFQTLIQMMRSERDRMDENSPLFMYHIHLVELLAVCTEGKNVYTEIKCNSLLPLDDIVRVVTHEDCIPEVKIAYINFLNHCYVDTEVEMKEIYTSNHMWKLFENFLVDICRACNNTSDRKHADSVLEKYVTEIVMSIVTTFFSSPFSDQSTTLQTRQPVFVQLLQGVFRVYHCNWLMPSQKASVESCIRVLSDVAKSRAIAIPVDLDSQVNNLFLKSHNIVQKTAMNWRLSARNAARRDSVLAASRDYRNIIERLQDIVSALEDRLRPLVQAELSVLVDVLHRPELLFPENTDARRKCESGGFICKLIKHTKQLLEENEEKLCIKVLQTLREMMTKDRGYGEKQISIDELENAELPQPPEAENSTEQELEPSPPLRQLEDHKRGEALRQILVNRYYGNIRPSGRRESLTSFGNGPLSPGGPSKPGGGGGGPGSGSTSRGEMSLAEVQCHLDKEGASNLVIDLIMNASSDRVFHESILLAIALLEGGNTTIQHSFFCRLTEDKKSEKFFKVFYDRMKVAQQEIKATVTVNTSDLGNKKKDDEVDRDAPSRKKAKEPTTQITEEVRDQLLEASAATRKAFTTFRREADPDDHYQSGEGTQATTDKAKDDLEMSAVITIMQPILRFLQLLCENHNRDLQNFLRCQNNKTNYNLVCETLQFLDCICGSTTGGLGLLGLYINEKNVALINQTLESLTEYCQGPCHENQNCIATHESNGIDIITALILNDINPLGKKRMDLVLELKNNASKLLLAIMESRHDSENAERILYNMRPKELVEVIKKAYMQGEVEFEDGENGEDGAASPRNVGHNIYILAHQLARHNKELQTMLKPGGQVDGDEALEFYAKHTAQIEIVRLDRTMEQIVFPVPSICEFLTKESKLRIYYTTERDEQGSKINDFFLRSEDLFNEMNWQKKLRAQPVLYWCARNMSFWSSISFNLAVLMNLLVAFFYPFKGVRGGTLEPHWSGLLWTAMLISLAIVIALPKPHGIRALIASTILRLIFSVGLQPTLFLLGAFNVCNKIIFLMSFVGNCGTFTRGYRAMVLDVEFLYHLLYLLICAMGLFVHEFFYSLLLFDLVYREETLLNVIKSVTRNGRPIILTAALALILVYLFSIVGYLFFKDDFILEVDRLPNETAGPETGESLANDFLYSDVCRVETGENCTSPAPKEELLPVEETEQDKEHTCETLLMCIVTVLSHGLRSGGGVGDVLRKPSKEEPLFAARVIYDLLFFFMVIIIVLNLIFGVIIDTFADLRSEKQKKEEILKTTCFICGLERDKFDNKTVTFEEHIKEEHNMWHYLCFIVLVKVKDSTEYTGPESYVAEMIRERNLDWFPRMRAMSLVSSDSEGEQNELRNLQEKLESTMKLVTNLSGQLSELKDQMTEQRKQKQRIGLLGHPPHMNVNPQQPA", "assay": "Ca2+ release from intracellular stores of permeabilized DT40-IP3R1 cells", "format": "cell-based", "settings": "for fold more potent than IP3 in functional assays: Ca2+ release, relative to IP3"}, "[2]": {"molecular_target": "IBC^R568Q fragment of IP3R1 (Rattus norvegicus, UniProt P29994, R568Q)", "sequence (P29994 224-604 R568Q)": "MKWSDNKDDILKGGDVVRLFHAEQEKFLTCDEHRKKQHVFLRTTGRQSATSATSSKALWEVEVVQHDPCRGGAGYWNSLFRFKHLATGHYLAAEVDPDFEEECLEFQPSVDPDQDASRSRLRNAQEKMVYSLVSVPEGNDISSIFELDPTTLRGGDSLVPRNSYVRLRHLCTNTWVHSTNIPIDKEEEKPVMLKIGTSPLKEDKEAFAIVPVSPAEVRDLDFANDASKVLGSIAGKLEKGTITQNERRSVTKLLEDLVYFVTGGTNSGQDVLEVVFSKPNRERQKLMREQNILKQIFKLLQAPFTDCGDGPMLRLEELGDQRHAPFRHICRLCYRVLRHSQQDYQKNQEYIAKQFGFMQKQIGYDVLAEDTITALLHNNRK", "assay": "Equilibrium-competition 3H-IP3 binding to IBC^R568Q", "method_in_brief": "(§1)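 His6-tagged rat IP3R1 IBC (residues 224–604, S1 site included), wild type or point mutant, expressed in E. coli BL21(DE3) (0.5 mM IPTG, 20 h, 15°C). Lysate (~1–10 µg protein) incubated 5 min at 4°C in CLM (pH 7.0, free Ca2+ 220 nM) with 3H-IP3 (0.75–3 nM) and competitor. PEG/γ-globulin precipitation, scintillation counting. Hill fit; Kd by Cheng–Prusoff; ΔpKd from log differences.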"}, "IP3R1^R504Q": {"molecular_target": "IP3R1^R504Q (Rattus norvegicus, UniProt P29994, DEL318-332/R504Q)", "assay": "Ca2+ release from permeabilized DT40 cells expressing only IP3R1^R504Q", "format": "cell-based"}, "[3]": {"molecular_target": "NT^R504Q fragment of IP3R1 (Rattus norvegicus, UniProt P29994, DEL318-332/R504Q)", "assay": "Equilibrium-competition 3H-IP3 binding to NT^R504Q", "settings": "TEM", "method_in_brief": "(§2)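 Rat IP3R1 N-terminal fragment (residues 1–604, lacking S1 site), His6-tagged, wild type or point mutant, expressed in E. coli BL21(DE3) as bacterial lysate (~1–10 µg protein). Competed against 1.5 nM 3H-IP3 for 5 min at 4°C in TEM (50 mM Tris, 1 mM EDTA, pH 8.3) or, for wild-type NT only, CLM (pH 7.0). Counted after PEG precipitation. Hill fit; Kd by Cheng–Prusoff; ΔpKd from log values.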"}, "full-length IP3R1": {"molecular_target": "full-length IP3R1 (Rattus norvegicus, UniProt P29994)", "format": "binding", "settings": "full-length IP3R1, TEM"}, "IP3R1^R568Q": {"molecular_target": "IP3R1^R568Q (Rattus norvegicus, UniProt P29994, DEL318-332/R568Q)", "assay": "Ca2+ release from permeabilized DT40 cells expressing only IP3R1^R568Q", "format": "cell-based", "method_in_brief": "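Mag-fluo-4 AM (20 µM, 1 h, 20°C) loaded into DT40 cells lacking endogenous IP3R and stably expressing mutant rat IP3R1. Cells were saponin-permeabilized (10 µg·mL−1) into Mg2+-free CLM with 10 µM FCCP, free Ca2+ ~220 nM. Stores were loaded with 1.5 mM MgATP before test compound was added. Fluorescence was read at 485/520 nm, 20°C. Release is a fraction of ATP-dependent uptake, Hill-fitted for EC50, with ΔpEC50 versus wild type from log values. Three determinations per experiment, 4–6 experiments.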"}, "[4]": {"molecular_target": "IBC^R504Q fragment of IP3R1 (Rattus norvegicus, UniProt P29994, R504Q)", "sequence (P29994 224-604 R504Q)": "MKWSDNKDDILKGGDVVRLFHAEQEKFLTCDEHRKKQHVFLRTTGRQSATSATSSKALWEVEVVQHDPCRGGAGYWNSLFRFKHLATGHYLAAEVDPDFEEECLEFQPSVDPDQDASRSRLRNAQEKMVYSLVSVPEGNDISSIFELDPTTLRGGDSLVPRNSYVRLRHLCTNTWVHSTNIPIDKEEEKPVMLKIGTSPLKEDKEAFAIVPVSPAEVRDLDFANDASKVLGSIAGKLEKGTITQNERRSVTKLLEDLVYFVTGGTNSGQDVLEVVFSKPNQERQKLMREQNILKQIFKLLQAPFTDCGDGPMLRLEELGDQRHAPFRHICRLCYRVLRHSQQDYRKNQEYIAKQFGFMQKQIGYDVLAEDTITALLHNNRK", "assay": "Equilibrium-competition 3H-IP3 binding to IBC^R504Q", "settings": "CLM", "method_in_brief": "as §1"}, "IP3R": {"test_system": "IP3R", "settings": "recalculated from published data; ref Takahashi et al., 1994a,b,c; cited from earlier work"}, "[5]": {"molecular_target": "NT^R568Q fragment of IP3R1 (Rattus norvegicus, UniProt P29994, DEL318-332/R568Q)", "sequence (P29994 1-589 isoform P29994-2 R553Q limits assumed)": "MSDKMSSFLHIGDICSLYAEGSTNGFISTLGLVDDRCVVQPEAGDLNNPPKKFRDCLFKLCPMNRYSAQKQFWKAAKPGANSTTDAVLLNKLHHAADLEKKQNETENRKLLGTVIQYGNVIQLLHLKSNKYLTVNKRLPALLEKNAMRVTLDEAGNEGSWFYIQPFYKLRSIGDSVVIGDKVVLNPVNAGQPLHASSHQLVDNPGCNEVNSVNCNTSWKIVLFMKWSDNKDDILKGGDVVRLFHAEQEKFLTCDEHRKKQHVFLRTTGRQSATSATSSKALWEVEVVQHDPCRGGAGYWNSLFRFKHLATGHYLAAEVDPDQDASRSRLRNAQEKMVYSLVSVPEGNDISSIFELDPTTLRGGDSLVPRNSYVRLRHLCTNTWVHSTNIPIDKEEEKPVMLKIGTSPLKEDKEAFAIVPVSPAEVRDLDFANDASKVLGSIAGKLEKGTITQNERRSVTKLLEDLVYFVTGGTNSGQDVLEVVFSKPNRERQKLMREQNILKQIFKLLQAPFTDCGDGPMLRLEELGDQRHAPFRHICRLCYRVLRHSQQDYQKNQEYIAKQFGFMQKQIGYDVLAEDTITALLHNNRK", "assay": "Equilibrium-competition 3H-IP3 binding to NT^R568Q", "method_in_brief": "as §2"}, "[6]": {"molecular_target": "NT (residues 1–604) of IP3R1 (Rattus norvegicus, UniProt P29994, DEL318-332)", "sequence (P29994 1-589 isoform P29994-2 limits assumed, stated change not applied)": "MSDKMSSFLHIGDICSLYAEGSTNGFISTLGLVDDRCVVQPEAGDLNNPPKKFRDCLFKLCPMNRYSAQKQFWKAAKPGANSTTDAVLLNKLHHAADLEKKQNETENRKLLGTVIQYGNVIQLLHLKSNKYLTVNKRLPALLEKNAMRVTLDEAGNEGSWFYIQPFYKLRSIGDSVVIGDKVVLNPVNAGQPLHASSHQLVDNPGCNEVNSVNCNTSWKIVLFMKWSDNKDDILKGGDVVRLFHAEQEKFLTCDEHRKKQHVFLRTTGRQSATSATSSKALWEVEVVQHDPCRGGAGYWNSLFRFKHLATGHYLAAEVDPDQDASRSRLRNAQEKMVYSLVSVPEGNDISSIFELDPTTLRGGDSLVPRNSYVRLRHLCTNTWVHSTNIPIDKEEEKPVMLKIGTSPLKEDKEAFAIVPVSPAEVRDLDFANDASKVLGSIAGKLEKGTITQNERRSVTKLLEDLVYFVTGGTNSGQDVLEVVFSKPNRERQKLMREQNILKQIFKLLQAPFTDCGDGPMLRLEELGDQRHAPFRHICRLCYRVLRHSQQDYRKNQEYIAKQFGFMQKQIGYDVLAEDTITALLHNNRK", "assay": "Equilibrium-competition 3H-IP3 binding to the NT fragment", "settings": "for Binding ΔpKd, IP3 / AdA: pair IP3 / AdA", "method_in_brief": "as §2"}, "[7]": {"molecular_target": "IBC (IP3-binding core, residues 224–604 of IP3R1) (Rattus norvegicus, UniProt P29994)", "sequence (P29994 224-604)": "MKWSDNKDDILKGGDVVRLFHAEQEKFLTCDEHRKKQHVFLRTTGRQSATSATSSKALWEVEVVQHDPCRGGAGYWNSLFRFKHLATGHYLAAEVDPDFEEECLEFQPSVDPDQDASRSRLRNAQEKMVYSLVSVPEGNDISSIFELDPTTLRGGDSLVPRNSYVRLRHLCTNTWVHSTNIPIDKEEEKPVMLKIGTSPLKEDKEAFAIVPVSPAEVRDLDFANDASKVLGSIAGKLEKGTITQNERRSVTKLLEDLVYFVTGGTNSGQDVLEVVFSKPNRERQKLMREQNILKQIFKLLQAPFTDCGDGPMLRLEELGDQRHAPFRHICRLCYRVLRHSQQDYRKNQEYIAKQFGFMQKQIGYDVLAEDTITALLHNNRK", "assay": "Equilibrium-competition 3H-IP3 binding to the IBC", "settings": "CLM", "method_in_brief": "as §1"}}, "note": "“And” between values parts separate entries of the source, which are not always exact repeats. Equal values may be shown once."}
{"smiles": "Nc1ncnc2c1ncn2[C@@H]1O[C@H](CO)[C@@H](O[C@H]2O[C@H](CO)[C@@H](OP(=O)(O)O)[C@H](OP(=O)(O)O)[C@H]2O)[C@H]1OP(=O)(O)O", "note": "[AdA, adenophostin A]", "values": [{"measurement": "EC50", "setting": "[1]; Ca2+ release EC50, DT40 cells expressing wild-type IP3R1", "value": 3, "unit": "nM"}, {"measurement": "EC50", "setting": "[1]; Ca2+ release pEC50 ± SEM, permeabilized DT40-IP3R1 cells, CLM", "value": 3.09, "unit": "nM"}, {"measurement": "fold more potent than IP3 in functional assays", "setting": "[1]; CLM", "value": "~12", "unit": "fold"}, {"measurement": "fold more potent than IP3 in functional assays", "setting": "[1]; CLM, listed as Adenophostin A", "value": "at least 12 fold"}, {"measurement": "Ca2+ release, Release (%)", "setting": "[1]; maximal Ca2+ release, fraction of ATP-dependent uptake, wild-type IP3R1", "value": "78 ± 3", "unit": "%"}, {"measurement": "Ca2+ release ΔpEC50, IP3 / AdA", "setting": "[1]; pair IP3 / AdA, DT40-IP3R1 cells", "value": "1.09 ± 0.05"}, {"measurement": "Ca2+ release nHill ± SEM", "setting": "[1]; permeabilized DT40-IP3R1 cells, CLM", "value": "1.4 ± 0.1"}, {"measurement": "Kd", "setting": "[2]", "value": 9.48, "unit": "nM"}, {"measurement": "Relative affinity ΔpKd, R568Q / wild-type IBC", "setting": "[2]; IBC^R568Q vs IBC, CLM", "value": "1.49 ± 0.11"}, {"measurement": "fold reduction of affinity by the R568Q mutation", "setting": "[2]; IBC^R568Q vs IBC, CLM", "value": "~30 fold and 31 fold"}, {"measurement": "nHill ± SEM", "setting": "[2]; IBC^R568Q, CLM", "value": "1.3 ± 0.6"}, {"measurement": "EC50", "setting": "IP3R1^R504Q", "value": 604, "unit": "nM"}, {"measurement": "Relative potency ΔpEC50, R504Q / wild-type IP3R1", "setting": "IP3R1^R504Q; Ca2+ release, IP3R1^R504Q vs IP3R1", "value": "2.29 ± 0.06"}, {"measurement": "Ca2+ release nHill ± SEM", "setting": "IP3R1^R504Q; IP3R1^R504Q", "value": "1.3 ± 0.2"}, {"measurement": "Release (%)", "setting": "IP3R1^R504Q; maximal Ca2+ release, IP3R1^R504Q", "value": "61 ± 3", "unit": "%"}, {"measurement": "Kd", "setting": "[3]; Kd", "value": 16.5, "unit": "nM"}, {"measurement": "nHill ± SEM", "setting": "[3]", "value": "0.9 ± 0.1"}, {"measurement": "Binding nHill ± SEM", "setting": "full-length IP3R1", "value": "1.5 ± 0.1"}, {"measurement": "EC50", "setting": "IP3R1^R568Q", "value": 20, "unit": "nM"}, {"measurement": "Relative potency ΔpEC50, R568Q / wild-type IP3R1", "setting": "IP3R1^R568Q; Ca2+ release, IP3R1^R568Q vs IP3R1", "value": "0.81 ± 0.07"}, {"measurement": "fold reduction of potency in IP3R1^R568Q cells", "setting": "IP3R1^R568Q; Ca2+ release, vs wild-type IP3R1", "value": "sixfold"}, {"measurement": "Ca2+ release nHill ± SEM", "setting": "IP3R1^R568Q; IP3R1^R568Q", "value": "1.0 ± 0.2"}, {"measurement": "Release (%)", "setting": "IP3R1^R568Q; maximal Ca2+ release, IP3R1^R568Q", "value": "53 ± 3", "unit": "%"}, {"measurement": "Relative affinity ΔpKd, R504Q / wild-type IBC", "setting": "[4]; IBC^R504Q vs IBC", "value": "2.55 ± 0.05"}, {"measurement": "fold reduction of affinity by the R504Q mutation", "setting": "[4]; IBC^R504Q vs IBC", "value": 353, "unit": "fold"}, {"measurement": "nHill ± SEM", "setting": "[4]; IBC^R504Q", "value": "1.5 ± 0.2"}, {"measurement": "Kd", "setting": "[4]; Kd, IBC^R504Q", "value": 149, "unit": "nM"}, {"measurement": "fold greater affinity than IP3", "setting": "IP3R", "value": "about 18 fold"}, {"measurement": "Kd", "setting": "[5]", "value": 2.81, "unit": "nM"}, {"measurement": "nHill ± SEM", "setting": "[5]; NT^R568Q, TEM", "value": "1.3 ± 0.2"}, {"measurement": "nHill ± SEM", "setting": "[6]; CLM", "value": "1.3 ± 0.2"}, {"measurement": "Kd", "setting": "[6]; Kd, CLM", "value": 3.44, "unit": "nM"}, {"measurement": "fold greater affinity than IP3", "setting": "[6]; TEM", "value": "about 15 fold"}, {"measurement": "nHill ± SEM", "setting": "[6]; TEM", "value": "1.0 ± 0.1"}, {"measurement": "Kd", "setting": "[6]; pKd ± SEM, TEM", "value": 0.141, "unit": "nM"}, {"measurement": "Binding ΔpKd, IP3 / AdA", "setting": "[6]; CLM", "value": "1.14 ± 0.21"}, {"measurement": "Binding ΔpKd, IP3 / AdA", "setting": "[6]; TEM", "value": "1.18 ± 0.12"}, {"measurement": "fold greater affinity than IP3", "setting": "[7]", "value": "~20", "unit": "fold"}, {"measurement": "nHill ± SEM", "setting": "[7]", "value": "1.3 ± 0.3"}, {"measurement": "Kd", "setting": "[7]; Kd", "value": 0.31, "unit": "nM"}, {"measurement": "Binding ΔpKd, IP3 / AdA", "setting": "[7]; pair IP3 / AdA", "value": "1.37 ± 0.07"}]}
